Experimental data of several laboratories.
Lines come from different studies, so protocols differ.
Action: inhibitor
SIRT1: NAD-dependent protein deacetylase sirtuin-1 (SIRT1, Homo sapiens, UniProt Q96EB6)
XDH: Xanthine dehydrogenase/oxidase (XDH, Bos taurus, UniProt P80457)
SLC7A5: Large neutral amino acids transporter small subunit 1 (SLC7A5, Homo sapiens, UniProt Q01650)
SPHK2: Sphingosine kinase 2 (SPHK2, Homo sapiens, UniProt Q9NRA0)

SMILES | target | observed | technique | tested at | inhibition
CCCCCC1CC(=O)c2cc([N+](=O)[O-])ccc2O1 (stereo not drawn) | SIRT1 | enzyme activity | fluorescence | 200 µM | 4.7%
O=C(O)c1ccc(O)cc1 | XDH | enzyme activity | absorbance | 200 µg/mL | 17.9%
N[C@@H](CO)C(=O)O | SLC7A5 | transporter uptake | radiometric | 200 µM | -1%
CS(=O)(=O)Nc1cccc(-c2csc(NC(=O)CSc3nc4nccnc4c(=O)n3CCc3ccccc3)n2)c1 | SPHK2 | enzyme activity | – | 10 µM | -12%
O=Cc1c[nH]c2ccccc12 | XDH | enzyme activity | absorbance | 200 µg/mL | 13.1%
CCCCCC1CC(=O)c2ccccc2O1 (stereo not drawn) | SIRT1 | enzyme activity | fluorescence | 200 µM | 8.5%
O=C1C=C(c2ccc(O)c(O)c2)CO1 | XDH | enzyme activity | absorbance | 100 µg/mL | 17.2%
[H]/N=C(\N)N1CCC[C@H]1c1nc(-c2ccc(OCC=Cc3ccc(F)cc3)c(C(F)(F)F)c2)no1 | SPHK2 | enzyme activity | radiometric | 0.3 µM | 57%
CCCC(=S)NCCCC[C@H](NS(C)(=O)=O)C(=O)N[C@H](C)C(=O)N[C@@H](CCCNC(=N)N)C(N)=O | SIRT1 | enzyme activity | – | 10 µM | 14%
CCCCCC1CC(=O)c2cc(F)cc(F)c2O1 (stereo not drawn) | SIRT1 | enzyme activity | fluorescence | 200 µM | 0.4%
O=C(NC1CCC1)[C@H](Cc1c[nH]c2ccccc12)NC(=O)[C@H](CCCCNC(=S)NCc1cc(O)no1)NS(=O)(=O)c1cccc(F)c1 | SIRT1 | enzyme activity | – | 30 µM | 49%
[H]/N=C(\N)N1CCC[C@H]1c1nc(-c2ccc(OCC=Cc3ccccc3C(F)(F)F)c(C(F)(F)F)c2)no1 | SPHK2 | enzyme activity | radiometric | 0.3 µM | 0%
N[C@@H](Cc1cccc(OC(=O)c2ccccc2)c1)C(=O)O | SLC7A5 | transporter uptake | radiometric | 200 µM | 100%
C[C@@H](NC(=O)[C@H](CCCCNC(=O)C(F)(F)F)NS(C)(=O)=O)C(=O)N[C@@H](CCCNC(=N)N)C(N)=O | SIRT1 | enzyme activity | – | 100 µM | 14%
CCCC=CCOc1ccc(-c2noc([C@@H]3CCCN3C(=N)N)n2)cc1C(F)(F)F | SPHK2 | enzyme activity | radiometric | 0.3 µM | 28%
Oc1ncnc2[nH]ncc12 | XDH | enzyme activity | absorbance | 25 µg/mL | 97%
CCCCCCCCCCCCNC(=S)NCCCC[C@H](NC(=O)OCc1ccccc1)C(=O)N[C@@H](C)C(=O)N[C@@H](CCCNC(=N)N)C(N)=O | SIRT1 | enzyme activity | – | 1 µM | 61%
CCCCCC1CC(=O)c2cc(Br)cc(Br)c2O1 (stereo not drawn) | SIRT1 | enzyme activity | fluorescence | 200 µM | 0.6%
COc1cc(-c2cc(-c3ccc(N4CCNCC4)cc3)cnc2N)cc(OC)c1OC | Platelet-derived growth factor receptor alpha (PDGFRA, Homo sapiens, UniProt P16234, D842V) | enzyme activity | – | 1 µM | 90%
[H]/N=C(/N)N1CCC[C@H]1c1nc(-c2ccc(OCCC=CCCC)c(C(F)(F)F)c2)no1 | SPHK2 | enzyme activity | radiometric | 0.3 µM | 56%
CCCCCCCCCCCCCC(=O)NNCCC[C@H](NC(=O)OCc1ccccc1)C(=O)N[C@@H](Cc1c[nH]c2ccccc12)C(=O)NC(C)C | SIRT1 | enzyme activity | – | 100 µM | 10%
